Experimental data taken from article PMC5756068 (Nature chemical biology, 2016).

Assays:
MDM2 [1] = assay: shRNA-induced cell viability rescue, MDM2 knockdown; format: cell-based; settings: shRNA cells transfected with peptide; triplicate
[2] = Downstream effect of peptide, gels of Fig. 4 and Supplementary Fig. 7; format: cell-based; settings: triplicate; cell line not stated
Panc 02.03 cells = assay: Downstream effects of peptide expression, Western blot, Panc 02.03; format: cell-based
MDM2 [3] = assay: FRET microscopy, peptide-GFP and MDM2-mCherry; format: binding; settings: HEK293T cells, confocal FRET microscopy, 48 h after transfection
Summary of the method: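 HEK293T cells were seeded at 5 × 10^4 per well on poly-L-lysine-coated glass coverslips and kept at 37°C in 5% CO2. They were co-transfected with GFP-fused peptide and mCherry-fused target, then fixed with 4% paraformaldehyde 48 h later, washed in PBS and imaged by confocal FRET microscopy at room temperature. Laser power and PMT gain were held constant. […] excitation was used with FRET detection at […]. Net FRET was obtained by subtracting GFP bleed-through and mCherry direct emission. Controls expressed GFP and/or mCherry alone.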

Mia Paca-2 cells = assay: Downstream effects of peptide expression, Western blot, Mia Paca-2; format: cell-based
RWP1 cells [4] = assay: Downstream effects of peptide expression, Western blot, RWP1; format: cell-based, human
[5] = system: AKT (S473) phosphorylation in RWP1 cells; assay: Serum-induced AKT; format: cell-based, human; settings: RWP1 starved 24 hours, 10% FBS for 20 minutes; Western blot
Summary of the method: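 Peptide expressed or not in RWP1 cells, which were starved 24 h and then given 10% FBS for 20 min. Lysate proteins run on 10% Bis-Tris SDS-PAGE and transferred to PVDF. Blots probed with anti-AKT (1:1000) or anti-phospho-AKT S473 (1:1000), then HRP secondary (1:2500), with ECL detection. Paired with HEK293T cells treated the same way.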

HEK293T cells = assay: Downstream effects of peptide expression, Western blot, HEK293T; format: cell-based, human
RWP1 cells [6] = assay: Cell viability with synthetic lipidated peptides, RWP1; format: cell-based, human; settings: duplicate
SFN = assay: shRNA-induced cell viability rescue, SFN knockdown; format: cell-based; settings: shRNA cells transfected with peptide; triplicate
cell cycle = assay: FACS analysis of cell cycle; format: cell-based; settings: triplicate
GCHFR = assay: shRNA-induced cell viability rescue, GCHFR knockdown; format: cell-based; settings: shRNA cells transfected with peptide; triplicate

## ETFSDLW
MDM2 [1]
  rescue of peptide phenotype by knockdown of MDM2: showed rescue of the peptide phenotype
[2]
  P53 level: increasing P53 levels
Panc 02.03 cells
  p21 level: increase in p21 levels
  p53 level: decrease in degradation of p53
MDM2 [3]
  FRET signal with MDM2: Positive FRET signals
Mia Paca-2 cells
  p21 level: increase in p21 levels
  p53 level: decrease in degradation of p53
RWP1 cells [4]
  p21 level: increase in p21 levels
  p53 level: decrease in degradation of p53

## KFFCTIL
[5]
  serum-induced AKT phosphorylation: inhibited the increase in AKT phosphorylation
Panc 02.03 cells
  p21 level: increased the expression of p21
  phospho-AKT (S473) level: decrease of the level of phospho-AKT (S473)
RWP1 cells [4]
  p21 level: increased the expression of p21
  phospho-AKT (S473) level: decrease of the level of phospho-AKT (S473)
HEK293T cells
  phospho-AKT (S473) level: did not affect the level of phospho-AKT

## PSSLAYSLKKH
Panc 02.03 cells
  p21 level: accumulation of p53 and p21
  p53 level: accumulation of p53 and p21
Mia Paca-2 cells
  p21 level: accumulation of p53 and p21
  p53 level: accumulation of p53 and p21
RWP1 cells [4]
  p21 level: accumulation of p53 and p21
  p53 level: accumulation of p53 and p21
HEK293T cells
  p21 level: did not affect the level of p53 and p21
  p53 level: did not affect the level of p53 and p21

## Pal-NPFREKKFFCTIL-NH2 [GNG4-1]
RWP1 cells [6]
  effect on cell viability (in words): strong dosage dependent effects on cell viability

## Pal-PSSLAYSLKKH-OH [INCENP-1]
RWP1 cells [6]
  effect on cell viability (in words): strong dosage dependent effects on cell viability

## Pal-RTLSQLYCSYGPLT-OH [MUS81-1]
RWP1 cells [6]
  effect on cell viability (in words): strong dosage dependent effects on cell viability

## RTLSQLYCSYGPLT
Panc 02.03 cells
  p21 level: increases the expression of p53 and p21
  p53 level: increases the expression of p53 and p21
RWP1 cells [4]
  p21 level: increases the expression of p53 and p21
  p53 level: increases the expression of p53 and p21

## TEGPDSD
SFN
  rescue of peptide phenotype by knockdown of SFN: showed rescue of the peptide phenotype
Cell cycle; FACS, DAPI, 24, 72 and 120 hours, cell line not stated
  effect on cell cycle: cell cycle arrest in G2
Cell cycle; different time points
  percentage of GFP positive cells vs GFP alone: similar
[2]
  cdc2 level: decrease in cyclin B1 and cdc2 levels
  cyclin A level: increase in cyclin A
  cyclin B1 level: decrease in cyclin B1 and cdc2 levels
Panc 02.03 cells
  cyclin A2 expression: increase of cyclin A2 expression
Mia Paca-2 cells
  cdc2 expression: reduced expression of both cyclin B1 and cdc2
  cyclin A2 expression: increase of cyclin A2 expression
  cyclin B1 expression: reduced expression of both cyclin B1 and cdc2
RWP1 cells [4]
  cdc2 expression: reduced expression of both cyclin B1 and cdc2
  cyclin A2 expression: increase of cyclin A2 expression
  cyclin B1 expression: reduced expression of both cyclin B1 and cdc2

## VWCLHKE
GCHFR
  rescue of peptide phenotype by knockdown of GCHFR: showed rescue of the peptide phenotype
